Experiments:
[1] = target: T1, Phospholipase A2, membrane associated (Homo sapiens) (UniProt P14555); test: Inhibitory activity against human synovial Phospholipase at 10 uM
T1 sequence (whole entry): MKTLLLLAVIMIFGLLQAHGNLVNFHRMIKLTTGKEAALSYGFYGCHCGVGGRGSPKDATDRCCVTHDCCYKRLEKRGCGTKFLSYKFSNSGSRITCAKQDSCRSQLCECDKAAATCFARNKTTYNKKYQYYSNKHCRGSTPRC
Method in brief: (§1)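 Enzyme diluted in 100 mM Tris-HCl, 1 mM CaCl2, pH 7.5; preincubated 5 min at 37 °C with test compound or vehicle, then 15 min with autoclaved oleate-labeled membranes as substrate. Stopped with ice-cold BSA in saline (final 0.07% w/v), centrifuged 2500g 10 min at 4 °C. Supernatant radioactivity counted by liquid scintillation; percent inhibition at 10 μM, means ± SEM, n = 6.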

[2] = tested on: Phospholipase A2 (Naja naja); test: Inhibitory activity against naja naja secretory Phospholipase A2 at 10 uM; settings: snake
[3] = target: Phospholipase A2, major isoenzyme (Sus scrofa) (UniProt P00592); test: Inhibitory activity against Porcine pancreatic secretory Phospholipase A2 at 10 uM; method in brief: as §1
Chain of Phospholipase A2, major isoenzyme (Sus scrofa) (P00592 23-146 limits assumed): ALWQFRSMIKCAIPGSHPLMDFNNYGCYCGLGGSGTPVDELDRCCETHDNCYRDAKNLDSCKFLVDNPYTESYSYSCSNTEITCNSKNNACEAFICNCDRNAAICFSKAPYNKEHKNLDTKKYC

[4] = target: T2, Phospholipase A2 (Apis mellifera) (UniProt P00630); test: Inhibitory activity against bee secretory Phospholipase A2 enzyme at 10 uM
T2 sequence (whole entry): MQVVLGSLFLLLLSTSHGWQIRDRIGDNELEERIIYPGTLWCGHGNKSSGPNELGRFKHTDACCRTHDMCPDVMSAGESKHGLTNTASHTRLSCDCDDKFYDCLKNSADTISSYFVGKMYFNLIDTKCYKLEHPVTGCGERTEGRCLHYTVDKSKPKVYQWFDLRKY

[5] = target: T2, Phospholipase A2 (Apis mellifera); test: Inhibitory activity against bee secretory Phospholipase A2 enzyme when pre-incubated for 60 minutes
Method in brief: (§2)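 Bee venom PLA2 was incubated at 41 °C with the test compound or methanol (control) in 100 mM Tris-HCl, 1 mM CaCl2, pH 7.5, for varied preincubation times. It was then diluted 2-fold with Tris buffer or with hydroxylamine (final 50 mM, pH 7.5) and held 2 h at 41 °C. PLA2 activity was then assayed. Final compound concentrations were 5–50 μM. n = 6.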

[6] = target: T2, Phospholipase A2 (Apis mellifera); test: Inhibitory activity against bee secretory Phospholipase A2 enzyme when pre-incubated with Tris buffer for 5 minutes; method in brief: as §2
[7] = target: T2, Phospholipase A2 (Apis mellifera); test: Inhibitory activity against bee secretory Phospholipase A2 enzyme when pre-incubated with Hydroxylamine for 60 minutes; method in brief: as §2
[8] = target: T2, Phospholipase A2 (Apis mellifera); test: Inhibitory activity against bee secretory Phospholipase A2 enzyme when pre-incubated for 15 minutes; method in brief: as §2
[9] = target: T2, Phospholipase A2 (Apis mellifera); test: Inhibitory activity against bee secretory Phospholipase A2 enzyme when pre-incubated with Tris buffer for 60 minutes; method in brief: as §2
[10] = target: T2, Phospholipase A2 (Apis mellifera); test: Inhibitory activity against bee secretory Phospholipase A2 enzyme when pre-incubated with Hydroxylamine for 5 minutes; method in brief: as §2
[11] = target: T2, Phospholipase A2 (Apis mellifera); test: Inhibitory activity against bee secretory Phospholipase A2 enzyme when pre-incubated with Tris buffer for 15 minutes; method in brief: as §2
[12] = target: T2, Phospholipase A2 (Apis mellifera); test: Inhibitory activity against bee secretory Phospholipase A2 enzyme when pre-incubated with Hydroxylamine for 15 minutes; method in brief: as §2
[13] = target: T2, Phospholipase A2 (Apis mellifera); test: Inhibitory activity against bee secretory Phospholipase A2 enzyme when pre-incubated for 5 minutes; method in brief: as §2
Phospholipase A2 = target: T3, Phospholipase A2 (Apis mellifera, UniProt P00630); test: Inhibitory activity against bee secretory Phospholipase A2 enzyme
T3 sequence (P00630 whole entry): T2 sequence (whole entry)

[14] = target: T4, Phospholipase A2, membrane associated (Homo sapiens, UniProt P14555); test: Inhibitory activity against human synovial recombinant Phospholipase enzyme
T4 sequence (P14555 whole entry): T1 sequence (whole entry)

[15] = target: T2, Phospholipase A2 (Apis mellifera); test: Inhibitory activity against secretory PLA2 enzyme (Bee venom) when pre-incubated with Hydroxylamine for 15 minutes; method in brief: as §2
[16] = target: T2, Phospholipase A2 (Apis mellifera); test: Inhibition against bee secretory PLA2 enzyme when pre-incubated for 5 minutes; method in brief: as §2
Mus musculus [17] = test: Inhibitory activity against carrageenan induced paw edema at a oral dose of 10 mg/kg in mouse 3 hours after carrageenan administration; format: functional
Method in brief: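 Female Swiss mice (20–25 g), fasted 12 h with water available, in groups of six, dosed orally (0.5 mL) in ethanol/Tween 80/water 5:5:90 1 h before subplantar injection of 0.05 mL 3% w/v carrageenan into right hind paw. Paw volumes read by plethysmometer; edema = injected minus contralateral volume; percent inhibition vs vehicle controls; ANOVA with Dunnett's test.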

Mus musculus [18] = test: Inhibitory activity against carrageenan induced paw edema at a oral dose of 10 mg/kg in mouse 5 hours after carrageenan administration; format: functional
Method in brief: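 Female Swiss mice (20–25 g) were fasted 12 h and dosed orally in ethanol/Tween 80/water (5:5:90), n = 6 per group. One hour later, 0.05 mL of 3% carrageenan was injected subplantar into the right hind paw. Edema was injected minus contralateral paw volume by plethysmometer, expressed as % inhibition versus control. ANOVA with Dunnett's test.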

CC1=CCC(C2=CC(=O)OC2O)OC1O (stereo unspecified)
inhibition [1]: 3.2%
inhibition [2]: 3%
inhibition [3]: 6.8%
inhibition [4]: 14.9%

O=C1C=C(C2CC=C(Cc3ccccc3)C(O)O2)C(O)O1 (stereo unspecified)
inhibition [1]: 11.9%
inhibition [2]: 7.1%
inhibition [3]: 16.1%
inhibition [4]: 16.1%

C=C1CCC[C@H]2[C@](C)(CCC3=CCC(C4=CC(=O)OC4O)OC3)[C@H](C)CC[C@]12C (stereo partly specified)
inhibition [5]: 100%
inhibition [6]: 95.4%
inhibition [7]: 99.3%
inhibition [8]: 93.7%
inhibition [9]: 98.4%
inhibition [10]: 81.9%
inhibition [11]: 95.4%
inhibition [12]: 89.4%
inhibition [13]: 85.8%

CC1=C(CC/C(C)=C/CCC2=CC[C@H](C3=CC(=O)O[C@H]3O)O[C@H]2O)C(C)(C)CCC1
inhibition [5]: 91.1%
inhibition [6]: 42.4%
inhibition [1]: 93.2%
inhibition [7]: 43.1%
inhibition [3]: 32.3%
inhibition [8]: 63.3%
inhibition [9]: 47.3%
inhibition [10]: 21%
inhibition [11]: 44.2%
inhibition [12]: 28%
inhibition [4]: 62.5%
inhibition [13]: 49.5%

O=C1C=C(C2CC=CCO2)C(O)O1 (stereo unspecified)
inhibition [1]: 42.3%
inhibition [2]: 10.1%
inhibition [3]: 0.2%
inhibition [4]: 9.3%

C/C=C/CC1=CCC(C2=CC(=O)OC2O)OC1O (stereo unspecified)
inhibition [1]: 21.2%
inhibition [2]: 1.8%
inhibition [3]: 15.1%
inhibition [4]: 24.8%

CC1=CCC(C2=CC(=O)OC2O)OC1 (stereo unspecified)
inhibition [1]: 0.1%
inhibition [2]: 1.4%
inhibition [3]: 5.6%
inhibition [4]: 8%

CC(C)=CCC/C(C)=C/CC/C(C)=C/CC1=CCC(C2=CC(=O)OC2O)OC1O (stereo unspecified)
IC50 (Phospholipase A2): 500 nM
inhibition [5]: 95.1%
IC50 [14]: 900 nM
inhibition [15]: 56.9%
inhibition [16]: 48.4%
inhibition [6]: 80.8%
inhibition [1]: 74.6%
inhibition [2]: 33.6%
inhibition [7]: 71.5%
inhibition in vivo at 10 mg/kg (Mus musculus [17]): 42.9%
inhibition [3]: 39.8%
inhibition in vivo at 10 mg/kg (Mus musculus [18]): 43.2%
inhibition [8]: 70.3%
inhibition [9]: 75.2%
inhibition [10]: 39.1%
inhibition [11]: 80.9%
inhibition [4]: 84.2%

C/C=C/CC1=CCC(C2=CC(=O)OC2O)OC1 (stereo unspecified)
inhibition [1]: 24.8%
inhibition [2]: 7.1%
inhibition [3]: 17.6%
inhibition [4]: 40.1%

O=C1C=C(C2CC=CC(O)O2)C(O)O1 (stereo unspecified)
inhibition [1]: 18.9%
inhibition [2]: 5.2%
inhibition [3]: 1%
inhibition [4]: 0.7%

CC(C)=CCC/C(C)=C/CC/C(C)=C/CC1=CCC(C2=CC(=O)OC2O)OC1 (stereo unspecified)
IC50 (Phospholipase A2): 1700 nM
inhibition [5]: 99.7%
IC50 [14]: 4200 nM
inhibition [6]: 58.5%
inhibition [1]: 63.1%
inhibition [7]: 65.1%
inhibition [3]: 30%
inhibition [8]: 87.1%
inhibition [9]: 65.3%
inhibition [10]: 50.1%
inhibition [11]: 58.7%
inhibition [12]: 51.1%
inhibition [4]: 71.8%
inhibition [13]: 85.6%

COc1ccc2c(c1)c(CC(=O)O)c(C)n2C(=O)c1ccc(Cl)cc1 [INDOMETHACIN]
inhibition in vivo at 10 mg/kg (Mus musculus [17]): 40%
inhibition in vivo at 10 mg/kg (Mus musculus [18]): 42.3%

O=C1C=C(C2CC=C(Cc3ccccc3)CO2)C(O)O1 (stereo unspecified)
inhibition [1]: 15.5%
inhibition [2]: 7.6%
inhibition [3]: 17.4%
inhibition [4]: 30.3%
